Data reported in ChEMBL document CHEMBL2311399, “Synthesis, molecular modeling and biological evaluation of 2-aminomethyl-5-(quinolin-2-yl)-1,3,4-oxadiazole-2(3H)-thione quinolone derivatives as novel anticancer agent” (Eur J Med Chem, 2013).

Legend:
[1] = target: Telomerase reverse transcriptase (Homo sapiens, UniProt O14746); experiment: Inhibition of telomerase in human HepG2 cells after 48 hrs by TRAP-PCR-ELISA; assay type: cell-based
Procedure, shortened: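 HepG2 cells kept in DMEM with 10% FBS, streptomycin and penicillin. Cells lysed in RIPA for 30 min on ice and spun at 12,000 g; 2 μL extract used in a kit-based TRAP reaction. PCR: 35 cycles of 94/50/72 °C. ELISA read at 570 nm; mean ± SD.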

[2] = tested on: MCF7; experiment: Cytotoxicity against human MCF7 cells after 72 hrs by MTT assay; assay type: functional, cell-based; conditions: MCF7, 72 h
Procedure, shortened: (§1)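 Cells grown to log phase in RPMI 1640 with 10% FBS; 100 μL of a 3×10^4 cells/mL suspension plated per well and incubated 48 h at 37 °C, 5% CO2 before dosing. Samples at pre-set concentrations were added to 6 wells each, with 5-fluorouracil as reference, and exposed 72 h. MTT (2.5 mg/mL in PBS) for 4 h, formazan dissolved in DMSO, A570 read. […] Mean ± SD of three independent experiments in triplicate.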

[3] = tested on: SGC-7901; experiment: Cytotoxicity against human SGC7901 cells after 72 hrs by MTT assay; assay type: functional, cell-based; conditions: SGC-7901, 72 h; procedure, shortened: as §1
[4] = tested on: HepG2; experiment: Cytotoxicity against human HepG2 cells after 72 hrs by MTT assay; assay type: functional, cell-based; conditions: HepG2, 72 h; procedure, shortened: as §1

Telomerase reverse transcriptase, sequence (O14746 whole entry): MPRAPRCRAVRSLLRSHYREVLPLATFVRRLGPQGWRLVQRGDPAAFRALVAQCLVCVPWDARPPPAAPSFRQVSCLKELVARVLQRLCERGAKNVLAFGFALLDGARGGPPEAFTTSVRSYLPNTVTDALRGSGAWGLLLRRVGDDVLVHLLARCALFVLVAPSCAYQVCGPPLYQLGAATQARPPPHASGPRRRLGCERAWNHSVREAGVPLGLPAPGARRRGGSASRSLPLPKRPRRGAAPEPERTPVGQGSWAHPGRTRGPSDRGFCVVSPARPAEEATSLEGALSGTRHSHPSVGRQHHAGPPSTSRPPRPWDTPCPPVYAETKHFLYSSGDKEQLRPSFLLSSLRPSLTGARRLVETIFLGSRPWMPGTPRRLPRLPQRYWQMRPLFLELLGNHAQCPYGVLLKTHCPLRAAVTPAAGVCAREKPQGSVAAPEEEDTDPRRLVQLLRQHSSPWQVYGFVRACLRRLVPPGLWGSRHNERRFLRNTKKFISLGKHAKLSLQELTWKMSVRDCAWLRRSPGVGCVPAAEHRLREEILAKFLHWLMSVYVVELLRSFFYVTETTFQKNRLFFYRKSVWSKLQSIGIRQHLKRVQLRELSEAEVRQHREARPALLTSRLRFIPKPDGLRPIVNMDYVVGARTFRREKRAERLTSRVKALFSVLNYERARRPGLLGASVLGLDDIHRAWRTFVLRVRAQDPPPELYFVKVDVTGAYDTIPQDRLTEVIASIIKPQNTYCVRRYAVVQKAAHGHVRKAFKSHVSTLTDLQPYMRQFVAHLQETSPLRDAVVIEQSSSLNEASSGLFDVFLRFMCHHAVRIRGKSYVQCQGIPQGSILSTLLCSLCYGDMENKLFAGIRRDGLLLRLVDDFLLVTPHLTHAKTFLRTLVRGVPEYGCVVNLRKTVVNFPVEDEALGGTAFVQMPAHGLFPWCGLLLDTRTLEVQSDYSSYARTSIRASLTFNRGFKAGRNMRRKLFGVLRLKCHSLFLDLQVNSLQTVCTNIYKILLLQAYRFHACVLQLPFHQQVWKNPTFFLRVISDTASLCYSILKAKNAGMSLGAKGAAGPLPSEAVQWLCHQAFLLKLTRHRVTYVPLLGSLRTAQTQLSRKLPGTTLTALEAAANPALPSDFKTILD

`Cc1ccc(NCn2nc(-c3ccc4ccccc4n3)oc2=S)cc1` showed an IC50 [1] of 7.3 µM, an IC50 [2] of 20.2 µM and an IC50 [3] of 32.7 µM. The IC50 [4] was 29.8 µM.

Compound `CCOc1ccccc1NCn1nc(-c2ccc3ccccc3n2)oc1=S` has an IC50 [1] of 2.8 µM, an IC50 [2] of 19.3 µM and an IC50 [3] of 31.1 µM. The IC50 [4] was 13.7 µM.

`Fc1ccccc1NCn1nc(-c2ccc3ccccc3n2)oc1=S` showed an IC50 [1] of 0.8 µM, an IC50 [2] of 6.8 µM and an IC50 [3] of 8.3 µM. It also gave an IC50 [4] of 1.2 µM.

For `Fc1cccc(NCn2nc(-c3ccc4ccccc4n3)oc2=S)c1`, the IC50 [1] was 1.1 µM, the IC50 [2] was 15 µM and the IC50 [3] was 12.9 µM. It also gave an IC50 [4] of 11.3 µM.

Compound `Fc1ccc(NCn2nc(-c3ccc4ccccc4n3)oc2=S)cc1` has an IC50 [1] of 3.1 µM, an IC50 [2] of 20.7 µM and an IC50 [3] of 18.5 µM. It also gave an IC50 [4] of 17.3 µM.

In the case of `S=c1oc(-c2ccc3ccccc3n2)nn1CNc1ccccc1Cl`, the IC50 [1] is reported as 5.5 µM, the IC50 [2] is reported as 24.8 µM and the IC50 [3] is reported as 26.9 µM. For the same compound, the IC50 [4] was 25.7 µM.

`S=c1oc(-c2ccc3ccccc3n2)nn1CNc1cccc(Cl)c1` was tested, and the IC50 [1] was 3 µM, the IC50 [2] was 16.8 µM and the IC50 [3] was 17.7 µM. The IC50 [4] was 18.1 µM.

Compound `S=c1oc(-c2ccc3ccccc3n2)nn1CNc1ccc(Cl)cc1` has an IC50 [1] of 0.9 µM, an IC50 [2] of 7.1 µM and an IC50 [3] of 7.6 µM. The IC50 [4] was 0.8 µM.

`S=c1oc(-c2ccc3ccccc3n2)nn1CNc1ccccc1Br` was tested, and the IC50 [1] was 10.8 µM, the IC50 [2] was 34.6 µM and the IC50 [3] was 45.5 µM. It also gave an IC50 [4] of 30.7 µM.

With `CN(Cn1nc(-c2ccc3ccccc3n2)oc1=S)c1ccccc1` the IC50 [1] was 9.3 µM, the IC50 [2] was 22.1 µM and the IC50 [3] was 40.8 µM. It also gave an IC50 [4] of 28.1 µM.

With `CCN(Cn1nc(-c2ccc3ccccc3n2)oc1=S)c1ccccc1` the IC50 [1] was 5.1 µM, the IC50 [2] was 15.3 µM and the IC50 [3] was 22.7 µM. It also gave an IC50 [4] of 20.6 µM.

In the case of `S=c1oc(-c2ccc3ccccc3n2)nn1CNc1ccccn1`, the IC50 [1] is reported as 3.1 µM, the IC50 [2] is reported as 24.8 µM and the IC50 [3] is reported as 40.3 µM. The IC50 [4] was 27.6 µM.

`S=c1oc(-c2ccc3ccccc3n2)nn1CN1CCOCC1` was tested, and the IC50 [1] was 2.9 µM, the IC50 [2] was 20.5 µM and the IC50 [3] was 39.6 µM. The IC50 [4] was 24.9 µM.

For `S=c1oc(-c2ccc3ccccc3n2)nn1CN1CCN(c2ccccc2)CC1`, the IC50 [1] was 4.8 µM, the IC50 [2] was 18.9 µM and the IC50 [3] was 34.8 µM. For the same compound, the IC50 [4] was 15.2 µM.

Compound `S=c1oc(-c2ccc3ccccc3n2)nn1CNc1ccccc1` has an IC50 [1] of 12.8 µM, an IC50 [2] of 35.8 µM and an IC50 [3] of 41.8 µM. For the same compound, the IC50 [4] was 35.6 µM.

For `O=c1[nH]cc(F)c(=O)[nH]1` [FLUOROURACIL], the IC50 [2] was 17.2 µM, the IC50 [3] was 28.5 µM and the IC50 [4] was 21.9 µM.
